According to ChEMBL document CHEMBL1141699, “Design, synthesis, and antibacterial activities of novel 3,6-bicyclolide oximes: length optimization and zero carbon linker oximes” (2008):
In brackets after ≈: the same amount, converted by molar mass.

Legend:
Type in all cases: functional
Streptococcus pyogenes [1] = test: Antibacterial activity against erythromycin-susceptible Streptococcus pyogenes 19615 by broth-microdilution method
Method in brief: (§1)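 MICs were determined by broth microdilution following CLSI standards and reported in µg/ml.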

Streptococcus pneumoniae [2] = test: Antibacterial activity against efflux-resistant Streptococcus pneumoniae 7701 expressing mefA by broth-microdilution method
Method in brief: (§2)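 MIC (µg/ml) by broth microdilution following CLSI standards.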

Staphylococcus aureus [3] = test: Antibacterial activity against MLSB-resistant Staphylococcus aureus 27660 expressing ermA by broth-microdilution method; method in brief: as §2
Staphylococcus aureus [4] = test: Antibacterial activity against methicillin-resistant Staphylococcus aureus 33591 by broth-microdilution method; method in brief: as §2
Haemophilus influenzae [5] = test: Antibacterial activity against ampicillin-resistant Haemophilus influenzae 33929 expressing beta-lactamase by broth-microdilution method; method in brief: as §2
Staphylococcus aureus [6] = test: Antibacterial activity against erythromycin-susceptible Staphylococcus aureus 29213 by broth-microdilution method; conditions: ATCC29213; method in brief: as §2
Streptococcus pyogenes [7] = test: Antibacterial activity against efflux-resistant Streptococcus pyogenes 1323 expressing mefA by broth-microdilution method; method in brief: as §2
Moraxella catarrhalis = test: Antibacterial activity against Moraxella catarrhalis by broth-microdilution method; method in brief: as §1
Streptococcus pneumoniae [8] = test: Antibacterial activity against MLSB-resistant Streptococcus pneumoniae 700906 expressing erm by broth-microdilution method; method in brief: as §2
Streptococcus pyogenes [9] = test: Antibacterial activity against MLSB-resistant Streptococcus pyogenes 2912 expressing ermA by broth-microdilution method; method in brief: as §2
Haemophilus influenzae [10] = test: Antibacterial activity against ampicillin-susceptible Haemophilus influenzae by broth-microdilution method
Streptococcus pneumoniae [11] = test: Antibacterial activity against erythromycin-susceptible Streptococcus pneumoniae 49619 by broth-microdilution method; method in brief: as §2

SMILES	MIC (Streptococcus pyogenes [1]) [µg/mL]	MIC (Streptococcus pneumoniae [2]) [µg/mL]	MIC (Staphylococcus aureus [3]) [µg/mL]	MIC (Staphylococcus aureus [4]) [µg/mL]	MIC (Haemophilus influenzae [5]) [µg/mL]	MIC (Staphylococcus aureus [6]) [µg/mL]	MIC (Streptococcus pyogenes [7]) [µg/mL]	MIC (Moraxella catarrhalis) [µg/mL]	MIC (Streptococcus pneumoniae [8]) [µg/mL]	MIC (Streptococcus pyogenes [9]) [µg/mL]	MIC (Haemophilus influenzae [10]) [µg/mL]	MIC (Streptococcus pneumoniae [11]) [µg/mL]
CC[C@H]1OC(=O)[C@H](C)[C@H]2OC/C(=N/OCc3ccccc3)CCO[C@](C)(C[C@@H](C)C(=O)[C@H](C)[C@H]3NC(=O)O[C@@]31C)[C@H](O[C@@H]1O[C@H](C)C[C@H](N(C)C)[C@H]1O)[C@H]2C	≤ 0.06	0.125 (≈ 0.162 µM)	0.5 (≈ 0.646 µM)	> 64	16 (≈ 20.7 µM)	0.5 (≈ 0.646 µM)	0.25 (≈ 0.323 µM)	0.125 (≈ 0.162 µM)	> 64	64 (≈ 82.7 µM)	8 (≈ 10.3 µM)	≤ 0.06
CC[C@H]1OC(=O)[C@H](C)[C@H]2OC/C(=N\Oc3ccc(Cl)cc3)CCO[C@](C)(C[C@@H](C)C(=O)[C@H](C)[C@H]3NC(=O)O[C@@]31C)[C@H](O[C@@H]1O[C@H](C)C[C@H](N(C)C)[C@H]1O)[C@H]2C	≤ 0.06		≤ 0.06	> 64	4 (≈ 5.04 µM)	≤ 0.06		≤ 0.06	16 (≈ 20.1 µM)	2 (≈ 2.52 µM)	4 (≈ 5.04 µM)	≤ 0.06
CC[C@H]1OC(=O)[C@H](C)[C@H]2OC/C(=N\Oc3cccc(-c4ccccc4)c3)CCO[C@](C)(C[C@@H](C)C(=O)[C@H](C)[C@H]3NC(=O)O[C@@]31C)[C@H](O[C@@H]1O[C@H](C)C[C@H](N(C)C)[C@H]1O)[C@H]2C	≤ 0.06		0.125 (≈ 0.15 µM)	4 (≈ 4.78 µM)	4 (≈ 4.78 µM)	0.125 (≈ 0.15 µM)	0.125 (≈ 0.15 µM)	0.125 (≈ 0.15 µM)	2 (≈ 2.39 µM)	4 (≈ 4.78 µM)	4 (≈ 4.78 µM)	≤ 0.06
CC[C@H]1OC(=O)[C@H](C)[C@@H](O[C@H]2C[C@@](C)(OC)[C@@H](O)[C@H](C)O2)[C@H](C)[C@@H](O[C@@H]2O[C@H](C)C[C@H](N(C)C)[C@H]2O)[C@](C)(O)C[C@@H](C)C(=O)[C@H](C)[C@@H](O)[C@]1(C)O [ERYTHROMYCIN]	0.015 (≈ 0.0204 µM)	4 (≈ 5.45 µM)	> 64	> 64	4 (≈ 5.45 µM)	0.5 (≈ 0.681 µM)	16 (≈ 21.8 µM)	0.13 (≈ 0.177 µM)	> 64	> 64	4 (≈ 5.45 µM)	≤ 0.06
CC[C@H]1OC(=O)[C@H](C)[C@H]2OC/C(=N\OCCCCCc3ccccc3)CCO[C@](C)(C[C@@H](C)C(=O)[C@H](C)[C@H]3NC(=O)O[C@@]31C)[C@H](O[C@@H]1O[C@H](C)C[C@H](N(C)C)[C@H]1O)[C@H]2C	≤ 0.06	0.125 (≈ 0.151 µM)	0.25 (≈ 0.301 µM)	> 64	4 (≈ 4.82 µM)	0.25 (≈ 0.301 µM)	0.125 (≈ 0.151 µM)	0.25 (≈ 0.301 µM)	8 (≈ 9.64 µM)	8 (≈ 9.64 µM)	4 (≈ 4.82 µM)	≤ 0.06
CC[C@H]1OC(=O)[C@H](C)[C@H]2OC/C(=N\OCCc3ccccc3)CCO[C@](C)(C[C@@H](C)C(=O)[C@H](C)[C@H]3NC(=O)O[C@@]31C)[C@H](O[C@@H]1O[C@H](C)C[C@H](N(C)C)[C@H]1O)[C@H]2C	≤ 0.06		0.125 (≈ 0.159 µM)	> 64	2 (≈ 2.54 µM)	0.125 (≈ 0.159 µM)	0.125 (≈ 0.159 µM)	≤ 0.06	16 (≈ 20.3 µM)	8 (≈ 10.2 µM)	2 (≈ 2.54 µM)	≤ 0.06
CC[C@H]1OC(=O)[C@H](C)[C@H]2OC/C(=N\OCCCCc3ccccc3)CCO[C@](C)(C[C@@H](C)C(=O)[C@H](C)[C@H]3NC(=O)O[C@@]31C)[C@H](O[C@@H]1O[C@H](C)C[C@H](N(C)C)[C@H]1O)[C@H]2C	≤ 0.06	0.125 (≈ 0.153 µM)	0.25 (≈ 0.306 µM)	64 (≈ 78.4 µM)	4 (≈ 4.9 µM)	0.25 (≈ 0.306 µM)	0.25 (≈ 0.306 µM)	0.25 (≈ 0.306 µM)	4 (≈ 4.9 µM)	16 (≈ 19.6 µM)	8 (≈ 9.8 µM)	≤ 0.06
CC[C@H]1OC(=O)[C@H](C)[C@H]2OC/C(=N\Oc3cccnc3)CCO[C@](C)(C[C@@H](C)C(=O)[C@H](C)[C@H]3NC(=O)O[C@@]31C)[C@H](O[C@@H]1O[C@H](C)C[C@H](N(C)C)[C@H]1O)[C@H]2C	≤ 0.06	0.125 (≈ 0.164 µM)	0.125 (≈ 0.164 µM)	> 64	1 (≈ 1.31 µM)	0.125 (≈ 0.164 µM)	0.25 (≈ 0.329 µM)	≤ 0.06	16 (≈ 21 µM)	4 (≈ 5.26 µM)	1 (≈ 1.31 µM)	0.125 (≈ 0.164 µM)
CC[C@H]1OC(=O)[C@H](C)[C@H]2OC/C(=N\Oc3ccc4ccccc4c3)CCO[C@](C)(C[C@@H](C)C(=O)[C@H](C)[C@H]3NC(=O)O[C@@]31C)[C@H](O[C@@H]1O[C@H](C)C[C@H](N(C)C)[C@H]1O)[C@H]2C	≤ 0.06	0.125 (≈ 0.154 µM)	0.25 (≈ 0.309 µM)	32 (≈ 39.5 µM)	8 (≈ 9.88 µM)	0.25 (≈ 0.309 µM)	0.125 (≈ 0.154 µM)	0.25 (≈ 0.309 µM)	0.5 (≈ 0.617 µM)	2 (≈ 2.47 µM)	4 (≈ 4.94 µM)	≤ 0.06
CC[C@H]1OC(=O)[C@H](C)[C@H]2OC/C(=N\Oc3ccccc3-c3ccccc3)CCO[C@](C)(C[C@@H](C)C(=O)[C@H](C)[C@H]3NC(=O)O[C@@]31C)[C@H](O[C@@H]1O[C@H](C)C[C@H](N(C)C)[C@H]1O)[C@H]2C	≤ 0.06	0.5 (≈ 0.598 µM)	0.5 (≈ 0.598 µM)	16 (≈ 19.1 µM)	8 (≈ 9.57 µM)	0.5 (≈ 0.598 µM)	0.5 (≈ 0.598 µM)	0.5 (≈ 0.598 µM)	16 (≈ 19.1 µM)	16 (≈ 19.1 µM)	8 (≈ 9.57 µM)	≤ 0.06
CC[C@H]1OC(=O)[C@H](C)[C@H]2OC/C(=N\Oc3ccc(-c4ccccc4)cc3)CCO[C@](C)(C[C@@H](C)C(=O)[C@H](C)[C@H]3NC(=O)O[C@@]31C)[C@H](O[C@@H]1O[C@H](C)C[C@H](N(C)C)[C@H]1O)[C@H]2C	≤ 0.06	0.125 (≈ 0.15 µM)	0.5 (≈ 0.598 µM)	16 (≈ 19.1 µM)	8 (≈ 9.57 µM)	0.5 (≈ 0.598 µM)	0.25 (≈ 0.299 µM)	1 (≈ 1.2 µM)	0.25 (≈ 0.299 µM)	2 (≈ 2.39 µM)	8 (≈ 9.57 µM)	≤ 0.06
CC[C@H]1OC(=O)[C@H](C)[C@H]2OC/C(=N\Oc3ccccc3)CCO[C@](C)(C[C@@H](C)C(=O)[C@H](C)[C@H]3NC(=O)O[C@@]31C)[C@H](O[C@@H]1O[C@H](C)C[C@H](N(C)C)[C@H]1O)[C@H]2C	≤ 0.06		≤ 0.06	> 64	1 (≈ 1.32 µM)	≤ 0.06		≤ 0.06	32 (≈ 42.1 µM)	4 (≈ 5.26 µM)	2 (≈ 2.63 µM)	≤ 0.06
CC[C@H]1OC(=O)[C@H](C)[C@H]2OC/C(=N\OCCCc3ccccc3)CCO[C@](C)(C[C@@H](C)C(=O)[C@H](C)[C@H]3NC(=O)O[C@@]31C)[C@H](O[C@@H]1O[C@H](C)C[C@H](N(C)C)[C@H]1O)[C@H]2C	≤ 0.06		0.125 (≈ 0.156 µM)	> 64	2 (≈ 2.49 µM)	0.125 (≈ 0.156 µM)		0.125 (≈ 0.156 µM)	4 (≈ 4.99 µM)	8 (≈ 9.97 µM)	2 (≈ 2.49 µM)	≤ 0.06
CC[C@H]1OC(=O)[C@H](C)[C@H]2OC/C(=N\OCc3ccccc3)CCO[C@](C)(C[C@@H](C)C(=O)[C@H](C)[C@H]3NC(=O)O[C@@]31C)[C@H](O[C@@H]1O[C@H](C)C[C@H](N(C)C)[C@H]1O)[C@H]2C	≤ 0.06		≤ 0.06	> 64	2 (≈ 2.58 µM)	≤ 0.06	0.125 (≈ 0.162 µM)	≤ 0.06	> 64	4 (≈ 5.17 µM)	2 (≈ 2.58 µM)	≤ 0.06
CC[C@H]1OC(=O)[C@H](C)[C@H]2OC/C(=N\Oc3cccc(Cl)c3)CCO[C@](C)(C[C@@H](C)C(=O)[C@H](C)[C@H]3NC(=O)O[C@@]31C)[C@H](O[C@@H]1O[C@H](C)C[C@H](N(C)C)[C@H]1O)[C@H]2C	≤ 0.06		≤ 0.06	32 (≈ 40.3 µM)	2 (≈ 2.52 µM)	≤ 0.06		≤ 0.06	8 (≈ 10.1 µM)	1 (≈ 1.26 µM)	2 (≈ 2.52 µM)	≤ 0.06
CC[C@H]1OC(=O)[C@H](C)[C@H]2OC/C(=N\Oc3ccccc3Cl)CCO[C@](C)(C[C@@H](C)C(=O)[C@H](C)[C@H]3NC(=O)O[C@@]31C)[C@H](O[C@@H]1O[C@H](C)C[C@H](N(C)C)[C@H]1O)[C@H]2C	≤ 0.06		≤ 0.06	64 (≈ 80.6 µM)	2 (≈ 2.52 µM)	≤ 0.06		≤ 0.06	32 (≈ 40.3 µM)	4 (≈ 5.04 µM)	2 (≈ 2.52 µM)	≤ 0.06
